PAD4 FP inh – blocks human protein arginine deiminase 4; 330,000 compounds, 0.41% hits; Q9UM07; recombinant PAD4, RCA probe fluorescence polarization; inhibition, % at 6.36 µM; AID 485272;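 active = percent inhibition above a cutoff equal to the mean of all tested compounds plus 3 SD, cut at about 15% in these data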;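 also: 0% = PAD4 with RCA probe and DMSO and 100% = probe without PAD4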
TDP2 absorb – TDP2 (human) inhibition, absorbance primary screen; 370,000 compounds, 0.34% hits; O95551; recombinant TDP2, T5PNP hydrolysis, p-nitrophenol absorbance 415 nm; inhibition, % at 12.8 µM;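 active = inhibition above the mean of all tested compounds plus 3 SD, set per campaign, cut at about 25% in these data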;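 also: 0% = DMSO with enzyme and 100% = buffer with substrate but no TDP2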
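Assay system: recombinant human TDP2 / Reagent: T5PNP substrate at 5 mM, a TopII-DNA adduct mimic / Measured by: epi absorbance from released p-nitrophenol / Evaluation: % inhibition relative to enzyme-containing and enzyme-free wells / Control set: enzyme-free and DMSO wells / Replicates: each compound tested once, singlicate / Schedule: enzyme reaction with compound for 2 h at 37 °C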
GSTO1 inh – counter-screen for RBBP9 inhibitors: inhibitors of human GSTO1 | 300,000 compounds, 1.1% hits | AID 1974 | recombinant GSTO1, activity-based probe fluorescence polarization | inhibition, % at 5.96 µM | P78417;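 active = inhibition above the campaign mean inhibition plus 3 SD, cut at about 35% in these data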;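 also: 0% = GSTO1-1 with DMSO and 100% = wells lacking GSTO1-1 enzyme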
Apaf1 inhib – human Apaf-1 inhibition; O14727; reconstituted apoptosome caspase-3 activity, DEVD-Rh110 fluorescence; inhibition, % at 20 µM; 330,000 compounds, 0.71% hits; active = inhibition of at least 40% at 20 µM;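 also: plate controls were DMSO wells for no effect and DEVD-CHO caspase inhibitor wells for full effect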
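System: reconstituted apoptosome with Apaf-1, cytochrome c, caspase-9, procaspase-3, dATP; Signal: Rh110 fluorescence intensity; Schedule: 30 min compound preincubation, 50 min activation, room temperature; Reagent: cytochrome c trigger plus (Z-DEVD)2-Rh110 caspase-3 substrate.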
PRMT1 inh – PRMT1 (human) inhibition, primary screen; Q99873; recombinant PRMT1, activity-based probe fluorescence polarization; inhibition, % at 2.79 µM; 370,000 compounds, 1.3% hits; AID 652257;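 active = inhibition above about 21% made by adding two undisclosed values, limit read from the data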
* = called active by the depositor; nt = no result given. Sampled rows, rich in hits. Any-hit rate of the full collection: about 2.6%.

SMILES | PAD4 FP inh | TDP2 absorb | GSTO1 inh | Apaf1 inhib | PRMT1 inh
O=c1oc2c(O)c(O)cc3c(=O)oc4c(O)c(O)cc1c4c23 | -4 | nt | 70* | nt | nt
Nc1cc(=O)[nH]c(SCC(=O)Nc2cc(S(=O)(=O)N3CCCCCC3)ccc2Cl)n1 | 2 | 3 | nt | 4 | 23*
O=C(CSc1nnc(-c2ccccc2)o1)c1nnc(-c2ccccc2)o1 | -22 | 8 | 26 | 13 | 24*
COc1ccc(-n2c(Cc3cccs3)nnc2SCC(=O)Nc2ccc(OCc3ccccc3)cc2)cc1 | nt | 4 | nt | nt | 4
COc1ccc(CNc2oc(COc3ccccc3Cl)nc2C#N)cc1 | -4 | 3 | 35* | 14 | -2
CC(=O)Nc1ccc(NC(=O)c2nc(S(=O)(=O)Cc3cccc(C)c3)ncc2Cl)cc1 | -1 | 15 | -10 | 6 | 32*
CCOc1cc(/C=C2\C(=O)N(c3nc(-c4ccc(Br)cc4)cs3)N=C2c2ccccc2)ccc1O | -10 | nt | -47 | 53* | nt
S=c1[nH]nc(-c2ccc3ccccc3n2)n1-c1ccccc1 | 5 | -8 | 0 | -3 | 23*
COc1cc(C(=O)N2CCC(N3CCCCCC3)CC2)cc(OC)c1OC | -1 | 1 | -6 | 3 | 1
O=C(NCC(c1ccccc1)c1ccccc1)[C@H](Cc1c[nH]c2ccccc12)NC1(C(=O)NC2CCCCC2)CCCC1 | nt | 2 | nt | nt | 3
O=C(N/N=C/c1cc(Cl)c(O)c(Cl)c1)c1cc2c(ccc3ccccc32)o1 | -2 | 13 | 37* | 14 | 4
COc1ccc(O)c(/C=N/NC(=O)CN2CCS(=O)(=O)CC2)c1 | -2 | -5 | 2 | -6 | 2
Clc1cccc(CNc2ccn3nc(-c4ccco4)cc3n2)c1 | nt | -1 | nt | nt | 23*
CCN1CCN(C(=O)CCCCCn2c(=O)[nH]c3cc(C(=O)OC)ccc3c2=O)CC1 | -2 | 2 | -2 | 0 | -2
S=c1[nH]nc(-c2ccccc2)n1/N=C/c1cccs1 | 0 | nt | 3 | 7 | nt
COC1=C(N)C(=O)c2nc(-c3nc(C(=O)O)c(C)c(-c4ccc(OC)c(OC)c4O)c3N)ccc2C1=O | nt | nt | nt | 84* | nt
COc1cc(/C=C2/C(=O)N(c3ccc(C(=O)O)cc3)N=C2C)cc(OC)c1O | nt | 21 | nt | 78* | 5
COc1ccc2cc(CN(CCc3ccccc3)Cc3nnnn3Cc3ccco3)c(=O)[nH]c2c1 | -3 | -6 | 0 | 31 | 22*
CN1CCC(N[C@@H](Cc2ccccc2)C(=O)NCCCc2ccccc2)(C(=O)NCCc2c[nH]c3ccccc23)CC1 | nt | -9 | nt | nt | 0
O=C(Nc1ccc(F)cc1)OCc1cn(Cc2cc(F)cc(F)c2)nn1 | nt | 7 | nt | nt | -7
CCc1c(O)nc(SCC(=O)c2ccccc2)n(-c2ccccc2)c1=O | 1 | -5 | 2 | -8 | 24*
CC(c1ccco1)N(C(=O)c1cc(Cl)cc(Cl)c1)c1ccccn1 (stereo unspecified) | 3 | -12 | 5 | 14 | 1
Nc1c(N(CCCO)C(=O)CCCN2C(=O)c3cccc4cccc(c34)C2=O)c(=O)[nH]c(=O)n1Cc1ccccc1 | nt | 7 | nt | nt | -6
Cc1nc2ccc(C(=O)OCc3nnc(-c4ccc(Br)cc4)o3)cc2nc1C | -9 | 13 | 7 | -3 | 0
Cc1nc(N)sc1-c1csc(Nc2ccccn2)n1 | nt | 5 | nt | nt | 23*
SMILES | PAD4 FP inh | TDP2 absorb | GSTO1 inh | Apaf1 inhib | PRMT1 inh
Cc1ccc2nc(N3C(=O)C(O)=C(C(=O)c4ccco4)C3c3ccc(O)cc3)sc2c1 (stereo unspecified) | 1 | -11 | -4 | 16 | 21*
O=C(NNC(=O)c1cc(O)c(O)c(O)c1)NC1CCCCC1 | 2 | 1 | 36* | 2 | 15
CCOc1cc2c(C#N)c(N3CCCC3)nc(N)c2c(N)n1 | 1 | -2 | -5 | 7 | -1
C[N+](C)(CCOc1ccccc1)Cc1ccccc1 | nt | -1 | nt | nt | 11
CC(=O)N1CC=C2C(C#N)=C(N)C(C#N)(C#N)C(CCc3ccccc3)C2C1 (stereo unspecified) | -5 | -1 | -3 | 20 | 6
CCNc1nc(NCC)n2c(SCC(=O)Nc3ccc(F)cc3)nnc2n1 | 3 | -10 | 5 | 0 | -2
C#CCOCCOCCOCCNc1nc(N2CCN(C(=O)CCCCCCCCCCNC(=O)[C@H](CCCCN)n3cc(C[C@@H](C)CC)nn3)CC2)nc(N2CCN(C(=O)CCCCCCCCCCNC(=O)[C@@H]([C@H](C)O)n3cc(C)nn3)CC2)n1 | -3 | nt | -12 | 58* | nt
COc1ccccc1Nc1nnc(C)c(=O)[nH]1 | -4 | -5 | 3 | 2 | 3
CC(C)(C)c1cc(C(c2cccnc2)N2CCN(CCO)CC2)cc(C(C)(C)C)c1O (stereo unspecified) | -1 | -2 | -5 | 9 | 22*

Screening data as filed in PubChem.
